A word on the IC50: it is the point on the concentration scale where inhibition reaches its midpoint.

Sequence of Adenylate cyclase type 5 (O95622 whole entry): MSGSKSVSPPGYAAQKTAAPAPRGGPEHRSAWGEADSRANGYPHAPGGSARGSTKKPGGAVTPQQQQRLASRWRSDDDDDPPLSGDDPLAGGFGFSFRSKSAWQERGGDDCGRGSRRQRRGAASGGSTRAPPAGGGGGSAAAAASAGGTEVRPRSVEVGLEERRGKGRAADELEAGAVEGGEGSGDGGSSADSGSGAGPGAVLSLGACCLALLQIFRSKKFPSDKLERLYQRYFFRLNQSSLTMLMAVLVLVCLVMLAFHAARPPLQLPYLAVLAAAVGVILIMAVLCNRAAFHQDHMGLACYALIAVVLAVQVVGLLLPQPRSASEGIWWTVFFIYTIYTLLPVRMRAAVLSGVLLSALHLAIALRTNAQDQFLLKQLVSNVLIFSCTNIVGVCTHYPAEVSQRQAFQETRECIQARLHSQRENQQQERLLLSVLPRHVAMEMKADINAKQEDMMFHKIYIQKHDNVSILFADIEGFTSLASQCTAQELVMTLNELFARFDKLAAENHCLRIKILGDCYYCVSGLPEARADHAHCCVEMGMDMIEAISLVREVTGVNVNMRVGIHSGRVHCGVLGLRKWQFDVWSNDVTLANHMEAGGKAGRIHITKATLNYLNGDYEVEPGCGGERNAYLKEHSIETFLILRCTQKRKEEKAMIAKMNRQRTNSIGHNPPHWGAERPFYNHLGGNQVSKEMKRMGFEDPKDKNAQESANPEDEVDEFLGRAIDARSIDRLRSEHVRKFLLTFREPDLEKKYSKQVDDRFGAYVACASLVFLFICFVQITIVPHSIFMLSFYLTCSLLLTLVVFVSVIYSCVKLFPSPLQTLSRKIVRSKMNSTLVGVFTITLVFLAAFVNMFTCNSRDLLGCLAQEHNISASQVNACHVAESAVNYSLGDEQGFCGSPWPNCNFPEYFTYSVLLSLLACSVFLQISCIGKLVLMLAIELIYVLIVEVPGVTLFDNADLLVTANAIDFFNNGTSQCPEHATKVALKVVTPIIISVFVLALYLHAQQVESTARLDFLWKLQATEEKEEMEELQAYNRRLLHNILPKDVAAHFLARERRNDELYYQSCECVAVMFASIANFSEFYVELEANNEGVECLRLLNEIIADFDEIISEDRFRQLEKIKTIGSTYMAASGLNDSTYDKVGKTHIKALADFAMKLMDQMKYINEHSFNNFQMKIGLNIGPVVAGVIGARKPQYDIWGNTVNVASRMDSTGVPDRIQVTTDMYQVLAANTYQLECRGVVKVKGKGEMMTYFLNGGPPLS

This assay has as its target Adenylate cyclase type 5 (Homo sapiens, UniProt O95622). Kind of assay: Inhibitory activity against recombinant human adenylate cyclase 5 expressed in HEK293 cells. The format is cell-based. The gist of the method: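 Membranes from HEK293 cells expressing human type V AC (1.4 µg/mL protein), stimulated with 25 nM activated recombinant GsR. Buffer: 60 mM HEPES pH 8.0, 0.6 mM EDTA, 0.01% BSA, 1 mM ATP, 2 mM IBMX, 2 mM MgCl₂. Reaction 30 min at 30 °C. cAMP product quantified by flash plate. Inhibition calculated against compound-free controls.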
With `Nc1ncnc2c1ncn2[C@H]1CC[C@@H](C(=O)NO)C1`, the IC50 was 4.6 µM.

On to `Nc1ncnc2c1ncn2[C@H]1CC[C@H](CC(=O)O)C1`, for which the IC50 is more than 100 µM.

For the compound `Nc1ncnc2c1ncn2[C@H]1CC[C@@H](CC(=O)O)C1`, the IC50 is more than 200 µM. Under `Nc1ncnc2c1ncn2[C@@H]1C=C[C@H](CC(=O)O)C1` stands 73.2 µM; under `Nc1ncnc2c1ncn2[C@H]1C=C[C@@H](CC(=O)NO)C1`, 16.3 µM; under `Nc1ncnc2c1ncn2[C@@H]1C=C[C@@H](CC(=O)NO)C1`, 4.3 µM. Consider `Nc1ncnc2c1ncn2[C@H]1CC[C@H](OCC(=O)NO)C1`, for which the IC50 turned out to be 10.8 µM. With `Nc1ncnc2c1ncn2[C@@H]1C=C[C@@H](CC(=O)O)C1` the figure was more than 200 µM; with `Nc1ncnc2c1ncn2[C@H]1C=C[C@H](OCC(=O)NO)C1`, 13.6 µM; with `Nc1ncnc2c1ncn2[C@@H]1C=C[C@@H](C(=O)NO)C1`, 100 µM. With `Nc1ncnc2c1ncn2[C@H]1CC[C@@H](CC(=O)NO)C1` the figure was 25.1 µM. Under `Nc1ncnc2c1ncn2[C@@H]1CC[C@H](CC(=O)NO)C1` stands 55 µM.

Turning to `Nc1ncnc2c1ncn2[C@H]1CC[C@H](CC(=O)NO)C1`, the IC50 was determined as 9.4 µM. Consider `Nc1ncnc2c1ncn2[C@@H]1CC[C@@H](CC(=O)O)C1`, for which the IC50 is 28.8 µM.

As to `Nc1ncnc2c1ncn2[C@H]1C=C[C@@H](CC(=O)O)C1`, the IC50 is more than 200 µM. On to `Nc1ncnc2c1ncn2[C@@H]1CC[C@H](C(=O)NO)C1`, for which the IC50 was more than 70 µM. With `Nc1ncnc2c1ncn2[C@H]1C=C[C@@H](C(=O)NO)C1` the figure was 188 µM; with `Nc1ncnc2c1ncn2[C@@H]1CC[C@H](CC(=O)O)C1`, more than 200 µM. Under `Nc1ncnc2c1ncn2[C@@H]1CC[C@@H](CC(=O)NO)C1` stands 0.6 µM; under `Nc1ncnc2c1ncn2[C@H]1C=C[C@H](CC(=O)NO)C1`, 0.4 µM.

As to `Nc1ncnc2c1ncn2[C@H]1C=C[C@H](C(=O)NO)C1`, the IC50 was determined as 4.9 µM. Regarding `Nc1ncnc2c1ncn2[C@@H]1C=C[C@H](C(=O)NO)C1`, the IC50 was more than 200 µM. Under `Nc1ncnc2c1ncn2[C@H]1C=C[C@H](CC(=O)O)C1` stands 8.2 µM; under `Nc1ncnc2c1ncn2[C@@H]1C=C[C@H](CC(=O)NO)C1`, 2.6 µM. Under `Nc1ncnc2c1ncn2[C@@H]1CC[C@@H](C(=O)NO)C1` (single isomer, unassigned) stands 78 µM. With `Nc1ncnc2c1ncn2[C@H]1CC[C@H](C(=O)NO)C1` (single isomer, unassigned) the figure was 0.2 µM.

(Values after ChEMBL document CHEMBL1144994, “Metal coordination-based inhibitors of adenylyl cyclase: novel potent P-site antagonists” (J Med Chem, 2003).)
